Test results from ChEMBL document CHEMBL3124922, “The antitumor agent PBT-1 directly targets HSP90 and hnRNP A2/B1 and inhibits lung adenocarcinoma growth and metastasis” (J Med Chem, 2014).
Calls of active or inactive are those of the source. The calls are words filed in the database; no cut-off is given here.

What was measured:
[1] = target: T1, HSP90 and hnRNPA2/B1 (Homo sapiens, UniProt P08238+P22626); test: Inhibition of HSP90/hnRNPA2/B1 in human CL1-5 cells assessed as reduction of slug expression at >0.5 ug/ml after 24 hrs by Western blotting analysis; assay type: cell-based
T1 sequence (P08238 whole entry, looked up): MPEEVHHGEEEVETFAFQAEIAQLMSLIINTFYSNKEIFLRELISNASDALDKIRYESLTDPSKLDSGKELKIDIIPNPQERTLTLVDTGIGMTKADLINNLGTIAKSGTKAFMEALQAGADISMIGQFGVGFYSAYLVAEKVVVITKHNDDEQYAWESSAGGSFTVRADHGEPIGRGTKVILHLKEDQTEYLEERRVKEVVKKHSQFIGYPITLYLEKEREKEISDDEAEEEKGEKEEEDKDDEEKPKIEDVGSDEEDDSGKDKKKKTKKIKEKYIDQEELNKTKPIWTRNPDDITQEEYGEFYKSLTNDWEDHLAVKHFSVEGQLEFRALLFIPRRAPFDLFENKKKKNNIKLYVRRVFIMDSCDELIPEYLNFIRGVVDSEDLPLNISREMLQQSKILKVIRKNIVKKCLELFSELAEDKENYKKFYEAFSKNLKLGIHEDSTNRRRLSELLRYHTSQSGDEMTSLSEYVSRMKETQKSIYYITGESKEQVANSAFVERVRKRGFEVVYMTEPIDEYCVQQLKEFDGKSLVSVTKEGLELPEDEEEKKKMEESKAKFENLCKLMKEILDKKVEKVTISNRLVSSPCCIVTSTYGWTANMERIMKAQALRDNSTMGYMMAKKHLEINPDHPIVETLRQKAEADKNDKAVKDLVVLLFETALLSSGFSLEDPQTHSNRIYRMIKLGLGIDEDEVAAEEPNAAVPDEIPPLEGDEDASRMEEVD
T1 sequence (P22626 whole entry, looked up): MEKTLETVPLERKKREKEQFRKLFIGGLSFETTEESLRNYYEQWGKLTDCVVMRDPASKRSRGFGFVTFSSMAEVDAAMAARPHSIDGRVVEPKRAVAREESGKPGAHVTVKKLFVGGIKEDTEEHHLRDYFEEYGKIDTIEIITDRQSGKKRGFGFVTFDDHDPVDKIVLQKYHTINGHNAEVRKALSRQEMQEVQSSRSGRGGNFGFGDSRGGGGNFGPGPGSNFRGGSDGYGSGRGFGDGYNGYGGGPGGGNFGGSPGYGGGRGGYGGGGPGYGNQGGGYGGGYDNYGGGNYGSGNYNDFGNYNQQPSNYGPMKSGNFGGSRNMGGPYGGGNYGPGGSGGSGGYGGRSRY

[2] = target: T1, HSP90 and hnRNPA2/B1; test: Binding affinity to HSP90/hnRNPA2/B1 in human CL1-5 cell lysate after 1 hr by affinity chromatographic analysis; assay type: cell-free
In short: (§1)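 CL1-5 lysate (10 mg protein; Tris pH 8.0 lysis buffer) held with or without 1 mM free ligand for 1 h, then loaded at 4 °C onto Sepharose 4B carrying the coupled ligand, with uncoupled beads as control. Washed with T buffer, eluted with 4 M urea/1 M NaCl; flow-through, wash and eluate probed by Western blot for HSP90, hnRNP A2/B1, HSP70 and β-actin.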

[3] = target: T1, HSP90 and hnRNPA2/B1; test: Inhibition of HSP90/hnRNPA2/B1 in human CL1-5 cells assessed as reduction of slug expression at 0.25 ug/ml up to 5 hrs by Western blotting analysis; assay type: cell-based
In short: (§2)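 CL1-5 or CL152 cells exposed to a range of concentrations for 5 h; Slug (and E-cadherin) detected by Western blot with β-actin as loading control; representative of three experiments.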

[4] = target: T1, HSP90 and hnRNPA2/B1; test: Inhibition of HSP90/hnRNPA2/B1 in human CL1-5 cells; assay type: cell-based
[5] = test system: CL1-5; test: Binding affinity to HSP70 in human CL1-5 cell lysate after 1 hr by affinity chromatographic analysis; assay type: cell-free; in short: as §1
[6] = test system: CL1-5; test: Antimigratory activity against human CL1-5 cells assessed as reduction of cell migration at 0.25 ug/ml after 1 to 12 hrs by wound healing assay relative to control; assay type: functional, cell-based
In short: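 Cells grown to near-confluence in 6 cm dishes, monolayer scratched with a pipet tip, debris washed off with PBS; incubated at 37 °C and photographed at 0, 4, 8 and 12 h. Cells migrating into the cell-free zone counted. Triplicate samples, at least three independent experiments, mean ± SD.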

[7] = target: T1, HSP90 and hnRNPA2/B1; test: Inhibition of HSP90/hnRNPA2/B1 in human CL152 cells assessed as reduction of slug expression at 0.5 ug/ml after 5 hrs by Western blotting analysis; assay type: cell-based; in short: as §2
[8] = test system: CL1-5; test: Reduction of filopodia formation in human CL1-5 cells at 0.1 to 0.75 ug/ml by immunofluorescence staining-based microscopic analysis; assay type: functional, cell-based
[9] = target: T1, HSP90 and hnRNPA2/B1; test: Inhibition of HSP90/hnRNPA2/B1 in human PC9 cells assessed as reduction of slug expression at 0.5 ug/ml after 5 hrs by Western blotting analysis; assay type: cell-based; conditions: PC-9
[10] = target: T1, HSP90 and hnRNPA2/B1; test: Inhibition of HSP90/hnRNPA2/B1 in human CL152 cells assessed as upregulation of E-cadherin expression after 5 hrs by Western blotting analysis; assay type: cell-based
[11] = target: T1, HSP90 and hnRNPA2/B1; test: Inhibition of HSP90/hnRNPA2/B1 in human CL1-5 cells assessed as reduction of slug expression at >0.5 ug/ml up to 5 hrs by Western blotting analysis; assay type: cell-based; in short: as §2
[12] = target: T1, HSP90 and hnRNPA2/B1; test: Inhibition of HSP90/hnRNPA2/B1 in human CL1-5 cells assessed as reduction of slug expression at 0.5 ug/ml after 2 hrs by Western blotting analysis; assay type: cell-based
In short: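 CL1-5 cells exposed to 0.5 μg/mL for 0.5, 1 or 2 h; Slug in cell extracts detected by Western blot with β-actin as loading control; representative of three experiments.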

[13] = test system: Mus musculus; test: Toxicity in Balb/c nu/nu mouse xenografted with human CL1-5 cells at 10 mg/kg, ip qd administered 3 times per week measured 2 times per week for 28 days; assay type: organism-based; parameters: dose 10 mg/kg, route intraperitoneal; conditions: in vivo, 672 h
In short: (§3)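 Six-week-old male BALB/c nu/nu mice (SPF) given 1 × 10^6 CL1-5 cells s.c. in the right flank; at 100 mm^3 tumor volume (5–8 days), six mice per group randomized to compound 10 mg/kg/day or vehicle i.p. three times weekly. Volume from calipers as 0.5W²L; tumor volume and body weight recorded twice weekly.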

[14] = test system: CL1-5; test: Antitumor activity against human CL1-5 cells xenografted in Balb/c nu/nu mouse assessed as subcutaneously implanted tumor growth inhibition at 10 mg/kg/day, ip administered 3 times per week measured 2 times per week for 28 days; assay type: functional, organism-based; in short: as §3
[15] = test system: CL1-5; test: Antiinvasive activity against human CL1-5 cells after 20 hrs by matrigel-coated transwell assay; assay type: functional, cell-based
In short: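 Transwell chambers (8 μm pores) coated with 5 μg/mL Matrigel; 2.5 × 10^4 cells seeded on top in medium with 10% NuSerum; after 20 h, cells reaching the lower side fixed in methanol, stained with 50 μg/mL propidium iodide and quantified by image analysis. Triplicate samples; mean ± SD of three independent experiments.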

[16] = test system: CL1-5; test: Antitumor activity against human CL1-5 cells xenografted in Balb/c nu/nu mouse assessed as orthotopic tumor growth inhibition at 10 mg/kg/day, ip administered 3 times per week measured 2 times per week for 28 days; assay type: functional, organism-based
In short: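 CL1-5 cells inoculated into the pleural cavity of 6-week-old BALB/c nu/nu mice (n = 6 per group); i.p. dosing with compound or DMSO vehicle three times weekly from day 5. At 28 days mice killed by CO2, organs formalin-fixed; tumor volume in excised lungs and metastatic nodule counts taken, mean ± SD of six mice.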

[17] = target: T1, HSP90 and hnRNPA2/B1; test: Inhibition of HSP90/hnRNPA2/B1 in human CL1-5 cells assessed as upregulation of E-cadherin expression after 0.5 to 2 hrs by Western blotting analysis; assay type: cell-based

inhibition [1]	Activity [2]	inhibition [3]	IC50 [4]	inhibition [7]	inhibition [9]	inhibition [10]	inhibition [11]	inhibition [12]	inhibition [17]	Structure (SMILES)	Activity [5]	Activity [6]	Activity [8]	Activity [13]	TGI [14]	Activity [15]	TGI [16]
Active	Active	inactive	0.5 µg/mL							Cl.Cl.NCCOCCOCCOCCOc1ccc2c(CN3CCC(CO)CC3)cc3cc4c(cc3c2c1)OCO4	inactive						
				Active	Active	Dose-dependent effect	Active	Active	Dose-dependent effect	COc1ccc2c(CN3CCC(CO)CC3)cc3cc4c(cc3c2c1)OCO4		Active	Active	Non-toxic	Active	Dose-dependent effect	Active
